Measured values: ChEMBL document CHEMBL6083223, “Development of di-arylated 1,2,4-triazole-based derivatives as therapeutic agents against breast cancer: synthesis and biological evaluation” (RSC Med Chem, 2024)
Activity calls are given as the source filed them. No cut-off for these calls is given here.

Assays:
[1] = test system: MCF7; test: Antiproliferative activity against human MCF7 cells assessed as inhibition of cell growth at 10 uM incubated for 48 hrs by MTT assay; type: functional
Method in brief: (§1)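 Single-concentration screen: cells (ATCC; 37 °C, 5% CO₂) seeded at 4 × 10⁴ per well, adhered overnight, then treated 48 h at 10 μM. Medium removed, MTT (2.5 mg mL⁻¹) added for 4 h, formazan dissolved in DMSO, absorbance read at 570 nm; percent inhibition versus untreated cells.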

[2] = test system: MDA-MB-231; test: Antiproliferative activity against human MDA-MB-231 cells assessed as inhibition of cell growth at 10 uM incubated for 48 hrs by MTT assay; type: functional; method in brief: as §1
[3] = test system: ZR-75-1; test: Antiproliferative activity against human ZR-75-1 cells assessed as inhibition of cell growth at 10 uM incubated for 48 hrs by MTT assay; type: functional; method in brief: as §1
[4] = Cytotoxicity against human MCF-10A cells assessed as inhibition of cell growth incubated for 24 hrs by MTT assay; type: toxicity, cell-based
Method in brief: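 Non-tumorigenic MCF-10A breast epithelial cells in 96-well plates (5% CO₂) exposed 24 h to 10, 50 and 100 μM. MTT (2.5 mg mL⁻¹) for 4 h, formazan dissolved in DMSO, absorbance at 570 nm; percent growth inhibition calculated to estimate IC50.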

[5] = test system: MCF7; test: Antiproliferative activity against human MCF7 cells assessed as inhibition of cell growth incubated for 48 hrs by MTT assay; type: functional, cell-based; conditions: MCF7, 48 h
Method in brief: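 MCF-7 exposed 48 h to 0.625, 1.25, 2.5, 5, 10, 20 and 40 μM. MTT (2.5 mg mL⁻¹) added for 4 h, medium removed, formazan solubilized in DMSO, absorbance at 570 nm; percent growth inhibition calculated and IC50 derived.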

[6] = test system: MDA-MB-231; test: Antiproliferative activity against human MDA-MB-231 cells assessed as inhibition of cell growth incubated for 48 hrs by MTT assay; type: functional, cell-based; conditions: MDA-MB-231, 48 h
[7] = test system: ZR-75-1; test: Antiproliferative activity against human ZR-75-1 cells assessed as inhibition of cell growth incubated for 48 hrs by MTT assay; type: functional, cell-based; conditions: ZR-75-1, 48 h
[8] = test system: MCF7; test: Increase in reactive oxygen species production in human MCF7 cells treated with higher concentrations by DCFH-DA staining based fluorescence microscopic analysis; type: functional, cell-based
[9] = test system: MCF7; test: Induction of autophagy in human MCF7 cells assessed as increase in autophagosome production at 5 to 20 uM by acridine orange staining based fluorescence microscopic analysis; type: functional, cell-based; conditions: dose 5-20 µM
Method in brief: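 MCF-7 cells treated at 5, 10 and 20 μM, then stained with 200 nM acridine orange for 10 min at 37 °C and imaged by fluorescence microscopy.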

[10] = Half life in mouse liver microsomes; type: ADME, Microsome
Method in brief: (§2)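 Substrate depletion: microsomes (0.5 mg mL⁻¹ protein) in 100 mM PBS pH 7.4, 3.3 mM MgCl₂, 1.2 mM NADPH, preincubated 5 min at 37 °C; compound spiked at 5 μM, sampled at 0, 15 and 30 min. Quenched with cold acetonitrile containing diazepam internal standard, LC-MS/MS; triplicate. Log-linear plot of remaining substrate (0 min = 100%) gives parameters.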

[11] = Metabolic stability of the compound in human liver microsomes at 5 uM measured for 30 mins in absence of NADPH by substrate depletion method based LC-MS/MS analysis; type: ADME, Microsome; conditions: 0.5 h
Method in brief: (§3)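 NADPH-free control incubations: microsomes (0.5 mg mL⁻¹) in 100 mM PBS pH 7.4 with 3.3 mM MgCl₂, no NADPH, 37 °C; compound 5 μM, 0–30 min. Acetonitrile quench with diazepam internal standard, LC-MS/MS; percent remaining versus 0 min, triplicate.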

[12] = Intrinsic clearance in mouse liver microsomes measured per mg protein; type: ADME, Microsome; method in brief: as §2
[13] = Metabolic stability of the compound in monkey liver microsomes at 5 uM measured for 30 mins in absence of NADPH by substrate depletion method based LC-MS/MS analysis; type: ADME, Macaca mulatta, Microsome; conditions: rhesus monkey, 0.5 h; method in brief: as §3
[14] = Metabolic stability of the compound in mouse liver microsomes at 5 uM measured for 30 mins in absence of NADPH by substrate depletion method based LC-MS/MS analysis; type: ADME, Microsome; conditions: 0.5 h; method in brief: as §3
[15] = Half life in human liver microsomes; type: ADME, Microsome; method in brief: as §2
[16] = Metabolic stability of the compound in dog liver microsomes at 5 uM measured for 30 mins in absence of NADPH by substrate depletion method based LC-MS/MS analysis; type: ADME, Canis lupus familiaris, Microsome; conditions: 0.5 h; method in brief: as §3
[17] = Intrinsic clearance in rat liver microsomes measured per mg protein; type: ADME, Microsome; conditions: read-out: CLH; method in brief: as §2
[18] = Half life in rat liver microsomes; type: ADME, Microsome; method in brief: as §2
[19] = Half life in dog liver microsomes; type: ADME, Canis lupus familiaris, Microsome; method in brief: as §2
[20] = Intrinsic clearance in monkey liver microsomes measured per mg protein; type: ADME, Macaca mulatta, Microsome; conditions: rhesus monkey; method in brief: as §2
[21] = Intrinsic clearance in dog liver microsomes measured per mg protein; type: ADME, Canis lupus familiaris, Microsome; conditions: read-out: CLH; method in brief: as §2
[22] = Half life in monkey liver microsomes; type: ADME, Macaca mulatta, Microsome; conditions: rhesus monkey; method in brief: as §2
[23] = test system: MCF7; test: Induction of apoptosis in human MCF7 cells assessed as increase in Bax protein expression at 5 to 20 uM incubated for 48 hrs by western blot analysis; type: functional, cell-based; conditions: dose 5-20 µM
Method in brief: (§4)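 MCF-7 cells (1 × 10⁶ per 100 mm dish, RPMI 1640 with 10% FBS) treated 48 h at 5, 10, 15 and 20 μM, 37 °C. RIPA lysates, Bradford-quantified, 50 μg per lane on SDS-PAGE, PVDF transfer, 5% BSA/TBST block; probed for cleaved PARP (1:1000) and Bax (1:400), band densitometry.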

[24] = Intrinsic clearance in human liver microsomes measured per mg protein; type: ADME, Microsome; method in brief: as §2
[25] = Metabolic stability of the compound in rat liver microsomes at 5 uM measured for 30 mins in absence of NADPH by substrate depletion method based LC-MS/MS analysis; type: ADME, Microsome; conditions: 0.5 h; method in brief: as §3
[26] = test system: MCF7; test: Induction of apoptosis in human MCF7 cells assessed as disruption of mitochondrial […] membrane potential by measuring decrease in fluorescence intensity at 5 to 20 uM incubated for 30 mins by Rhodamine123 staining based fluorescence microscopic analysis; type: functional, cell-based; conditions: dose 5-20 µM
Method in brief: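 MCF-7 cells treated at 5, 10 and 20 μM; rhodamine 123 (1 μg) added 30 min before the end of treatment, cells rinsed with PBS and examined under a fluorescence microscope for loss of mitochondrial fluorescence.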

[27] = test system: MCF7; test: Induction of apoptosis in human MCF7 cells assessed as increase in cleaved PARP protein expression at 5 to 20 uM incubated for 48 hrs by western blot analysis; type: functional, cell-based; conditions: dose 5-20 µM; method in brief: as §4

Structure (SMILES): COc1cccc(-c2ncn(-c3cc(OC)c(OC)c(OC)c3)n2)c1
- inhibition at 10 µM [1]: 16.4%
- inhibition at 10 µM [2]: 16.4%

Structure (SMILES): COc1ccc(-n2cnc(-c3ccc(F)c(F)c3)n2)cc1OC
- inhibition at 10 µM [1]: 16.1%
- inhibition at 10 µM [2]: 7.98%

Structure (SMILES): COc1cc(-n2cnc(-c3ccc(F)c(F)c3)n2)cc(OC)c1OC
- inhibition at 10 µM [1]: 23.3%
- inhibition at 10 µM [2]: 23.4%

Structure (SMILES): COc1ccc(-n2cnc(-c3ccc(C(F)(F)F)cc3)n2)cc1OC
- inhibition at 10 µM [1]: 21.3%
- inhibition at 10 µM [2]: 15.8%

Structure (SMILES): COc1cc(-n2cnc(-c3cccc(O)c3)n2)cc(OC)c1OC
- inhibition at 10 µM [1]: 32.8%
- inhibition at 10 µM [3]: 8.54%
- inhibition at 10 µM [2]: 10.4%

Structure (SMILES): COc1cc(-n2cnc(-c3cccc(C=O)c3)n2)cc(OC)c1OC
- inhibition at 10 µM [1]: 13.4%
- inhibition at 10 µM [2]: 22.6%

Structure (SMILES): COc1ccc(-n2cnc(-c3ccc(Cl)cc3)n2)cc1OC
- inhibition at 10 µM [1]: 9.2%
- inhibition at 10 µM [3]: 0%
- inhibition at 10 µM [2]: 0%

Structure (SMILES): COc1cc(-n2cnc(-c3ccc4nc[nH]c4c3)n2)cc(OC)c1OC
- IC50 at 24 h [4]: > 100 µM
- IC50 [5]: 5.2 µM
- inhibition at 10 µM [1]: 58.5%
- IC50 [6]: 15 µM
- inhibition at 10 µM [3]: 21.2%
- inhibition at 10 µM [2]: 31.6%
- IC50 [7]: 93 µM

Structure (SMILES): COc1ccc(-n2cnc(-c3ccc(F)cc3)n2)cc1OC
- inhibition at 10 µM [1]: 17.6%
- inhibition at 10 µM [2]: 16.8%

Structure (SMILES): c1ccc2c(-c3ncn(-c4ccc5c(c4)OCO5)n3)cccc2c1
- inhibition at 10 µM [1]: 5.71%
- inhibition at 10 µM [2]: 15.3%

Structure (SMILES): COc1cc(-n2cnc(-c3cc(Cl)cc(Cl)c3)n2)cc(OC)c1OC
- inhibition at 10 µM [1]: 0%
- inhibition at 10 µM [2]: 17.4%

Structure (SMILES): COc1ccc(-c2ncn(-c3cc(OC)c(OC)c(OC)c3)n2)cc1F
- Activity [8]: Active
- Activity [9]: Active
- half-life [10]: 34 min
- Stability [11]: Stable
- microsomal CLint [12]: 41 µL/min/mg
- Stability [13]: Stable
- Stability [14]: Stable
- half-life [15]: > 60 min
- Stability [16]: Stable
- microsomal CLint [17]: > 86.1 µL/min/mg
- half-life [18]: < 30 min
- half-life [19]: < 30 min
- microsomal CLint [20]: 23 µL/min/mg
- IC50 at 24 h [4]: > 100 µM
- IC50 [5]: 4.8 µM
- microsomal CLint [21]: > 53 µL/min/mg
- inhibition at 10 µM [1]: 51.3%
- half-life [22]: 60 min
- IC50 [6]: 17 µM
- inhibition at 10 µM [3]: 6.41%
- inhibition at 10 µM [2]: 32.1%
- Activity [23]: Active
- microsomal CLint [24]: 13 µL/min/mg
- IC50 [7]: 34 µM
- Stability [25]: Stable
- Activity [26]: Active
- Activity [27]: Active
